The values that follow come from ChEMBL document CHEMBL4265973, “Broad-spectrum antibacterial amphiphilic aminoglycosides: A new focus on the structure of the lipophilic groups extends the series of active dialkyl neamines” (Eur J Med Chem, 2018).

For series [1], the system named is Staphylococcus aureus. The experiment in a line: Antibacterial activity against Staphylococcus aureus SA-1 expressing NorA pump by microdilution assay. (In general: In broth dilution the organism is exposed to a series of concentrations in liquid medium.)
Series [2] is described as follows: Cytotoxicity against mouse J774 cells assessed as cell viability at 30 uM after 24 hrs by MTT assay relative to control. The conditions noted are these: J774 cells, read-out: Activity. Type of series: cell-based. In short, it runs like this:
(§1)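 Murine J774 macrophages are exposed for 24 h to compound at 10 or 30 µM, then given 0.2 mg/mL MTT for 1 h. The reaction is stopped with DMSO and OD read at 570 nm; viability is metabolic activity as % of control. The number of independent experiments is given per value.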
Background: Formazan colour is commonly taken as a measure of viable cells.

The subject of series [3] is Staphylococcus aureus. The experiment in a line: Antibacterial activity against methicillin-resistant Staphylococcus aureus ATCC 33592 by microdilution assay. Type of series: functional. In short, it runs like this: (§2)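 Broth microdilution MIC per CLSI recommendations, fresh culture in cation-adjusted Mueller-Hinton broth, starting inoculum 10^6 cells.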
The subject of series [4] is Escherichia coli. The experiment in a line: Antibacterial activity against Escherichia coli L8058.1 harboring ANT2'-1A by microdilution assay. Type of series: functional. In short, it runs like this:
as §2

Series [5] in a line: Cytotoxicity against mouse J774 cells assessed as cell viability at 10 uM after 24 hrs by MTT assay relative to control. It is filed as cell-based. To be noted: J774 cells, read-out: Activity. In short, it runs like this: as §1
The test system of series [6] is Pseudomonas aeruginosa. The experiment in a line: Antibacterial activity against Pseudomonas aeruginosa FO3 harboring AAC6'-2A by microdilution assay. Type of series: functional. In short, it runs like this:
as §2

Series [7] concerns Escherichia coli. The experiment in a line: Antibacterial activity against Escherichia coli PAZ505H8101 harboring AAC6'-1B by microdilution assay. It is filed as functional. In short, it runs like this: as §2
The test system of series [8] is Escherichia coli. The experiment in a line: microbe, parasite or virus in culture. The conditions noted are these: ATCC 25922.
In series [9] the test system is Pseudomonas aeruginosa. The experiment in a line: Antibacterial activity against Pseudomonas aeruginosa ATCC 27853 by microdilution assay. Type of series: functional. In short, it runs like this: (§3)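 Broth microdilution per CLSI recommendations, using a fresh culture in cation-adjusted Mueller-Hinton broth (CA-MHB) and a starting inoculum of 10^6 cells; the MIC is the value read.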

The subject of series [10] is Acinetobacter lwoffii. The experiment in a line: Antibacterial activity against Acinetobacter lwoffii AI.88-483 harboring APH3'-6A by microdilution assay. Type of series: functional. In short, it runs like this: as §2
The subject of series [11] is Staphylococcus aureus. The experiment in a line: Antibacterial activity against Staphylococcus aureus ATCC 25923 by microdilution assay. Type of series: functional. Summed up:
as §2

Series [12] has as its system Klebsiella pneumoniae. The experiment in a line: Antibacterial activity against Klebsiella pneumoniae 700603 by microdilution assay. It is filed as functional. Summed up: as §3
The subject of series [13] is Pseudomonas aeruginosa. Briefly: Antibacterial activity against Pseudomonas aeruginosa PA406 harboring triABC deletion mutant by microdilution assay. Type of series: functional. In short, it runs like this:
as §2

Series [14] concerns Pseudomonas aeruginosa. Briefly: Antibacterial activity against Pseudomonas aeruginosa PA22 harboring surexp MexXY by microdilution assay. It is filed as functional. Summed up: as §2
In series [15] the test system is Acinetobacter lwoffii. Briefly: Antibacterial activity against Acinetobacter lwoffii ATCC 17925 by microdilution assay. It is filed as functional. Summed up:
as §3

The subject of series [16] is Pseudomonas aeruginosa. Briefly: Antibacterial activity against Pseudomonas aeruginosa ATCC 27853 measured over 1 month by microdilution assay. Type of series: functional, organism-based. Summed up: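 Serial passage of P. aeruginosa ATCC 27853 held continuously at half the MIC for up to 38 days. […] The new minimal inhibitory concentration is read by visual inspection, confirmed by agar dilution, and the drug level raised to match.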

In brackets after ≈: the same amount, converted by molar mass. Activity calls are given as the source filed them. No cut-off for these calls is given here. Bounds are passed on as bounds.

Turning to `CCCCCCCCCCCO[C@@H]1[C@@H](N)[C@@H](O[C@H]2[C@H](O)[C@@H](OCCCCCCCCCCC)[C@H](N)C[C@@H]2N)O[C@H](CN)[C@H]1O`, the MIC was found to be 8 µg/mL (≈ 12.7 µM) in series [1]; 64 µg/mL (≈ 101 µM) in [3]; 16 µg/mL (≈ 25.4 µM) in [4]; 16 µg/mL (≈ 25.4 µM) in series [6]; 16 µg/mL (≈ 25.4 µM) in series [7]; 4 µg/mL (≈ 6.34 µM) in series [8]. Also, the MIC in series [9] turned out to be 16 µg/mL (≈ 25.4 µM); in series [10] it was 32 µg/mL (≈ 50.7 µM); in series [11], 8 µg/mL (≈ 12.7 µM); in series [12] it was 32 µg/mL (≈ 50.7 µM); in [13] it was 16 µg/mL (≈ 25.4 µM); in series [14], 16 µg/mL (≈ 25.4 µM). For the same compound, in [15], the MIC stood at 32 µg/mL (≈ 50.7 µM). The viability at 24 h, 30 µM in [2] amounted to 14.1%. Moreover, the viability at 24 h, 10 µM in series [5] is 81.7%.
In the case of `CCCCCCCCCCCO[C@@H]1[C@@H](O)[C@H](O[C@H]2O[C@H](CN)[C@@H](O)[C@H](OCCCCCCC)[C@H]2N)[C@@H](N)C[C@H]1N`, the MIC was found to be 1 µg/mL (≈ 1.74 µM) in [1]; 1 µg/mL (≈ 1.74 µM) in [3]; 4 µg/mL (≈ 6.96 µM) in series [4]; 4 µg/mL (≈ 6.96 µM) in [6]; 4 µg/mL (≈ 6.96 µM) in series [7]; 16 µg/mL (≈ 27.8 µM) in series [8]. Besides, the MIC in series [9] is 2 µg/mL (≈ 3.48 µM); in series [10] it was over 128 µg/mL; in series [11] it was 1 µg/mL (≈ 1.74 µM); in series [12], 8 µg/mL (≈ 13.9 µM); in [13], 2 µg/mL (≈ 3.48 µM); in [14], 4 µg/mL (≈ 6.96 µM). In series [15], the MIC is 2 µg/mL (≈ 3.48 µM). The viability at 24 h, 30 µM in series [2] was 38.8%. The viability at 24 h, 10 µM in series [5] was determined as 82.9%.
For `CCCCCCCCCCCO[C@@H]1[C@@H](N)[C@@H](O[C@H]2[C@H](O)[C@@H](OCCCCCCC)[C@H](N)C[C@@H]2N)O[C@H](CN)[C@H]1O`, the MIC in series [1] is 32 µg/mL (≈ 55.7 µM); in series [3], 1 µg/mL (≈ 1.74 µM); in series [4], 4 µg/mL (≈ 6.96 µM); in series [6] it was 4 µg/mL (≈ 6.96 µM); in series [7], 2 µg/mL (≈ 3.48 µM); in series [8] it was 2 µg/mL (≈ 3.48 µM). Besides, the MIC in series [9] is 2 µg/mL (≈ 3.48 µM); in [10] it was over 128 µg/mL; in series [11] it was 1 µg/mL (≈ 1.74 µM); in series [12] it was 4 µg/mL (≈ 6.96 µM); in series [13], 2 µg/mL (≈ 3.48 µM); in series [14], 4 µg/mL (≈ 6.96 µM). Moreover, the MIC in [15] was 2 µg/mL (≈ 3.48 µM). For the same compound, in series [2], the viability at 24 h, 30 µM came to 39.1%. In addition, the viability at 24 h, 10 µM in series [5] was found to be 88.4%.
In the case of `CCCCCCCO[C@@H]1[C@@H](O)[C@H](O[C@H]2O[C@H](CN)[C@@H](O)[C@H](O)[C@H]2N)[C@@H](N)C[C@H]1N`, the MIC in series [1], in [3], in series [4], in series [6], in [7] and in [8] was over 128 µg/mL throughout. For the same compound, the MIC in series [9], in series [10], in series [11], in series [12], in series [13] and in series [14] was over 128 µg/mL in each case. The same compound displayed an MIC in [15] of 64 µg/mL (≈ 152 µM). Further, the viability at 24 h, 30 µM in series [2] came to 71.3%. Moreover, the viability at 24 h, 10 µM in series [5] came to 84.3%.
Regarding `NC[C@@H]1O[C@H](O[C@H]2[C@@H](O)[C@H](O[C@@H]3[C@@H](O)[C@H](N)C[C@H](N)[C@H]3O[C@H]3O[C@H](CN)[C@@H](O)[C@H](O)[C@H]3N)O[C@@H]2CO)[C@H](N)[C@@H](O)[C@@H]1O` [FRAMYCETIN], the MIC in series [1] was 0.5 to 1 µg/mL (≈ 0.813 to 1.63 µM); in [3] it was over 128 µg/mL; in [4], 1 µg/mL (≈ 1.63 µM); in series [6], 128 µg/mL (≈ 208 µM); in [7], 4 µg/mL (≈ 6.51 µM); in series [8] it was 2 µg/mL (≈ 3.25 µM). For the same compound, the MIC in series [9] was 64 µg/mL (≈ 104 µM); in series [10], 64 to 128 µg/mL (≈ 104 to 208 µM); in series [11], 1 to 2 µg/mL (≈ 1.63 to 3.25 µM); in [12], 4 to 8 µg/mL (≈ 6.51 to 13 µM); in series [13] it was 2 to 4 µg/mL (≈ 3.25 to 6.51 µM); in series [14], 32 to 64 µg/mL (≈ 52.1 to 104 µM). Moreover, in series [15], the MIC was under 0.25 µg/mL.
As for `NC[C@H]1O[C@H](O[C@H]2[C@H](O)[C@@H](O)[C@H](N)C[C@@H]2N)[C@H](N)[C@@H](OCCCc2ccc3ccccc3c2)[C@@H]1OCCCc1ccc2ccccc2c1`, in series [16], the result was Active.
On to `NC[C@H]1O[C@H](O[C@H]2[C@H](O)[C@@H](OCc3ccc4ccccc4c3)[C@H](N)C[C@@H]2N)[C@H](N)[C@@H](OCc2ccc3ccccc3c2)[C@@H]1O`, for which the viability at 24 h, 30 µM in [2] was 75.7%.
